Experimental data as given in ChEMBL document CHEMBL4004837, “Synthesis and Characterization of Urofuranoic Acids: In Vivo Metabolism of 2-(2-Carboxyethyl)-4-methyl-5-propylfuran-3-carboxylic Acid (CMPF) and Effects on in Vitro Insulin Secretion” (J Med Chem, 2017).

How the values were obtained:
Liver [1] = experiment: (§1) Drug metabolism in CD1 mouse liver assessed as diacylglycerol conjugate formation at 6 mg/kg, ip dosed once daily for 3 days followed by dosing of 1:1 mixtures of 2-(2-Carboxyethyl)-4-methyl-5-(1-propyl-1-13C)furan-3-carboxylic Acid and test compound on day 4 and 5 measured 1 hr post dose on day 5 by HPLC-MS analysis; type: ADME, organism-based; conditions: in vivo
Method in brief: (§2)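 Mice received CMPF 6 mg/kg intraperitoneally for three days, then 1:1 labeled/unlabeled CMPF mixtures on days four and five. On day five they were euthanized 1 h post-dose, and plasma, adipose, muscle and liver were collected. Samples were analysed by HPLC-MS, with MS/MS of product ions. Metabolites were identified by the distinctive isotope patterns from the 1:1 label mixture.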

[2] = Half life in mouse at 3 mg/kg, iv; type: ADME, organism-based; conditions: in vivo
Method in brief: (§3)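 Mouse pharmacokinetics after single intravenous CMPF dosing at 1 or 3 mg/kg. Plasma exposure was followed over time to derive AUC, C0, terminal half-life, clearance and volume of distribution.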

[3] = Clearance in mouse at 1 mg/kg, iv; type: ADME, organism-based; conditions: in vivo
HEK293 = experiment: Cytotoxicity against HEK293 cells assessed as fold change in capase3/7 activity by Caspase-Glo 3/7 assay relative to DMSO; type: cell-based; conditions: human
Plasma [4] = experiment: (§4) Drug metabolism in CD1 mouse plasma assessed as loss of C2 carboxyl during fragmentation at 6 mg/kg, ip dosed once daily for 3 days followed by dosing of 1:1 mixtures of 2-(2-(Carboxy-13C)ethyl)-4-methyl-5-propylfuran-3-carboxylic-2-13C Acid and test compound on day 4 and 5 measured 1 hr post dose on day 5 by HPLC-MS analysis; type: ADME, organism-based; conditions: in vivo
Method in brief: (§5)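 CMPF given 6 mg/kg i.p. once daily for three days. On days four and five, 1:1 mixtures of stable-isotope-labelled and unlabelled CMPF were dosed. Mice were killed 1 h after the day-five dose. Plasma, adipose, muscle and liver were collected and analysed by HPLC-MS (MS/MS for product ions). Metabolites were identified by their distinctive isotope patterns from the labelled/unlabelled mixture.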

[5] = Drug metabolism in CD1 mouse adipose assessed as monoacylglycerol conjugate formation at 6 mg/kg, ip dosed once daily for 3 days followed by dosing of 1:1 mixtures of 2-(2-(Carboxy-13C)ethyl)-4-methyl-5-propylfuran-3-carboxylic-2-13C Acid and test compound on day 4 and 5 measured 1 hr post dose on day 5 by HPLC-MS analysis; type: ADME, organism-based, Adipose tissue; conditions: in vivo; method in brief: as §2
[6] = AUC in mouse at 3 mg/kg, iv; type: ADME, organism-based; conditions: in vivo
[7] = (§6) Drug metabolism in CD1 mouse adipose assessed as oxidative metabolites formation at 6 mg/kg, ip dosed once daily for 3 days followed by dosing of 1:1 mixtures of 2-(2-Carboxyethyl)-4-methyl-5-propyl-(3-13C-furan)-3-13Ccarboxylateand test compound on day 4 and 5 measured 1 hr post dose on day 5 by HPLC-MS analysis; type: ADME, organism-based, Adipose tissue; conditions: in vivo; method in brief: as §2
Plasma [8] = experiment: (§7) Drug metabolism in CD1 mouse plasma assessed as oxidative metabolites formation at 6 mg/kg, ip dosed once daily for 3 days followed by dosing of 1:1 mixtures of 2-(2-Carboxyethyl)-4-methyl-5-(1-propyl-1-13C)furan-3-carboxylic Acid and test compound on day 4 and 5 measured 1 hr post dose on day 5 by HPLC-MS analysis; type: ADME, organism-based; conditions: in vivo; method in brief: as §5
[9] = as §1, with “muscle” for “liver”, “2-(2-(Carboxy-13C)ethyl)-4-methyl-5-propylfuran-3-carboxylic-2-13C” for “2-(2-Carboxyethyl)-4-methyl-5-(1-propyl-1-13C)furan-3-carboxylic”; type: ADME, organism-based, Muscle tissue; conditions: in vivo; method in brief: as §2
[10] = Suppression of glucose-stimulated insulin secretion in mouse pancreatic islet at 200 uM incubated for 24 hrs followed by glucose stimulation for 20 mins by HTRF assay; type: ADME, cell-based
Method in brief: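 Mouse islets treated with compounds at 200 µM. Insulin secretion was then measured under low- and high-glucose GSIS conditions and under KCl stimulation, and intracellular insulin content was measured. Mean of n = 4-5 experiments with SEM.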

Liver [11] = experiment: (§8) Drug metabolism in CD1 mouse liver assessed as glycerol conjugate formation at 6 mg/kg, ip dosed once daily for 3 days followed by dosing of 1:1 mixtures of 2-(2-(Carboxy-13C)ethyl)-4-methyl-5-propylfuran-3-carboxylic-2-13C Acid and test compound on day 4 and 5 measured 1 hr post dose on day 5 by HPLC-MS analysis; type: ADME, organism-based; conditions: in vivo; method in brief: as §2
[12] = Initial plasma concentration in mouse at 3 mg/kg, iv; type: ADME, organism-based; method in brief: as §3
[13] = as §6, with “glycerol conjugate” for “oxidative metabolites”; type: ADME, organism-based, Adipose tissue; conditions: in vivo; method in brief: as §2
Plasma [14] = experiment: (§9) Drug metabolism in CD1 mouse plasma assessed as glucuronide conjugate formation at 6 mg/kg, ip dosed once daily for 3 days followed by dosing of 1:1 mixtures of 2-(2-Carboxyethyl)-4-methyl-5-propyl-(3-13C-furan)-3-13Ccarboxylate and test compound on day 4 and 5 measured 1 hr post dose on day 5 by HPLC-MS analysis; type: ADME, organism-based; conditions: in vivo; method in brief: as §5
Liver [15] = experiment: as §1, with “glycerol” for “diacylglycerol”; type: ADME, organism-based; conditions: in vivo; method in brief: as §2
[16] = Half life in mouse at 1 mg/kg, iv; type: ADME, organism-based; conditions: in vivo; method in brief: as §3
Plasma [17] = experiment: as §1, with “plasma” for “liver”, “monoacylglycerol” for “diacylglycerol”; type: ADME, organism-based; conditions: in vivo; method in brief: as §5
Plasma [18] = experiment: as §9, with “2-(2-(Carboxy-13C)ethyl)-4-methyl-5-propylfuran-3-carboxylic-2-13C Acid” for “2-(2-Carboxyethyl)-4-methyl-5-propyl-(3-13C-furan)-3-13Ccarboxylate”; type: ADME, organism-based; conditions: in vivo; method in brief: as §5
Liver [19] = experiment: as §7, with “liver” for “plasma”, “2-(2-(Carboxy-13C)ethyl)-4-methyl-5-propylfuran-3-carboxylic-2-13C” for “2-(2-Carboxyethyl)-4-methyl-5-(1-propyl-1-13C)furan-3-carboxylic”; type: ADME, organism-based; conditions: in vivo; method in brief: as §2
Plasma [20] = experiment: (§10) Drug metabolism in CD1 mouse plasma assessed as diacylglycerol conjugate formation at 6 mg/kg, ip dosed once daily for 3 days followed by dosing of 1:1 mixtures of 2-(2-Carboxyethyl)-4-methyl-5-propyl-(3-13C-furan)-3-13Ccarboxylateand test compound on day 4 and 5 measured 1 hr post dose on day 5 by HPLC-MS analysis; type: ADME, organism-based; conditions: in vivo; method in brief: as §5
Plasma [21] = experiment: as §4, with “2-(2-Carboxyethyl)-4-methyl-5-(1-propyl-1-13C)furan-3-carboxylic” for “2-(2-(Carboxy-13C)ethyl)-4-methyl-5-propylfuran-3-carboxylic-2-13C”; type: ADME, organism-based; conditions: in vivo; method in brief: as §5
Plasma [22] = experiment: as §8, with “plasma” for “liver”; type: ADME, organism-based; conditions: in vivo; method in brief: as §5
CYP2C9 = CYP2C9 (Homo sapiens, UniProt P11712); experiment: Inhibition of human microsomal CYP2C9 at 10 uM after 10 mins by single quad LC/MS analysis; type: ADME; conditions: microsomes
Chain of CYP2C9 (P11712 whole entry): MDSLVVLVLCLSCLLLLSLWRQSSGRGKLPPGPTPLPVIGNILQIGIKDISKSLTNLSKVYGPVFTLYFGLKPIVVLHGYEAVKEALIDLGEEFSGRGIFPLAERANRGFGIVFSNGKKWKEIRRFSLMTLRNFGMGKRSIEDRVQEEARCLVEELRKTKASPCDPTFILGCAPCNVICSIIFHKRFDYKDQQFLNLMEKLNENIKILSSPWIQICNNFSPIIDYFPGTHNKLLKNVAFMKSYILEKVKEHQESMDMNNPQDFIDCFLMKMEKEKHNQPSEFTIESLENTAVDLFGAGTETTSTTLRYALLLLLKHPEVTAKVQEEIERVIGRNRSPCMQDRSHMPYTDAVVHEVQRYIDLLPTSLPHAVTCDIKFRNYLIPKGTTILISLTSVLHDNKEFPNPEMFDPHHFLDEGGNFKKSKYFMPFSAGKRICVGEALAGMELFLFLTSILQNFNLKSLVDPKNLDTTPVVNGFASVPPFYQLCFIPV

Plasma [23] = experiment: as §10, with “glycerol” for “diacylglycerol”; type: ADME, organism-based; conditions: in vivo; method in brief: as §5
[24] = Initial plasma concentration in mouse at 6 mg/kg, iv; type: ADME, organism-based
[25] = Clearance in mouse at 3 mg/kg, iv; type: ADME, organism-based; conditions: in vivo
[26] = as §7, with “muscle” for “plasma”, “2-(2-(Carboxy-13C)ethyl)-4-methyl-5-propylfuran-3-carboxylic-2-13C” for “2-(2-Carboxyethyl)-4-methyl-5-(1-propyl-1-13C)furan-3-carboxylic”; type: ADME, organism-based, Muscle tissue; conditions: in vivo; method in brief: as §2
Liver [27] = experiment: as §8, with “2-(2-Carboxyethyl)-4-methyl-5-propyl-(3-13C-furan)-3-13Ccarboxylateand” for “2-(2-(Carboxy-13C)ethyl)-4-methyl-5-propylfuran-3-carboxylic-2-13C Acid and”; type: ADME, organism-based; conditions: in vivo; method in brief: as §2
Liver [28] = experiment: as §4, with “liver” for “plasma”; type: ADME, organism-based; conditions: in vivo; method in brief: as §2
CYP2D6 = CYP2D6 (Homo sapiens, UniProt P10635); experiment: Inhibition of human microsomal CYP2D6 at 10 uM after 3 mins by single quad LC/MS analysis; type: ADME; conditions: microsomes
Chain of CYP2D6 (P10635 whole entry): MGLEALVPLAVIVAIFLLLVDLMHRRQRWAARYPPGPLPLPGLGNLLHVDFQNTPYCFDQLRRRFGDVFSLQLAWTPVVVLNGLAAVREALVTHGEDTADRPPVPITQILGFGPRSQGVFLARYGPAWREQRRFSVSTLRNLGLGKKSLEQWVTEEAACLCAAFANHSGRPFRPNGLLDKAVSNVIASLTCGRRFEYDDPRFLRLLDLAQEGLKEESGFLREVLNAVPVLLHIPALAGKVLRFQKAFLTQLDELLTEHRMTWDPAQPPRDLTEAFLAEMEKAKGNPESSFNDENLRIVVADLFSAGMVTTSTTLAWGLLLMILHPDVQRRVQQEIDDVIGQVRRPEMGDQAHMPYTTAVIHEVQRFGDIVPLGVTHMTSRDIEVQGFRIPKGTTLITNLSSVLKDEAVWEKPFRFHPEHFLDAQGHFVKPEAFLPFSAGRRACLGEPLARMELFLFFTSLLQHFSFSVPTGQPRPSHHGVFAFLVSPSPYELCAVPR

[29] = as §8, with “muscle” for “liver”; type: ADME, organism-based, Muscle tissue; conditions: in vivo; method in brief: as §2

Drug metabolism (Liver [1]): Metabolite_Notdetected
half-life [2]: 3.27 h
clearance [3]: 0.66 mL/min/kg
Drug metabolism (Plasma [4]): Metabolite_Detected
Drug metabolism [5]: Metabolite_Notdetected
AUC [6]: 210 µM·h
Drug metabolism [7]: Metabolite_Notdetected
Drug metabolism (Plasma [8]): Metabolite_Notdetected
Drug metabolism [9]: Metabolite_Notdetected
Drug metabolism (Liver [11]): Metabolite_Notdetected
C0 [12]: 130 µM
Drug metabolism [13]: Metabolite_Notdetected
Drug metabolism (Plasma [14]): Metabolite_Detected
Drug metabolism (Liver [15]): Metabolite_Notdetected
half-life [16]: 4.5 h
Drug metabolism (Plasma [17]): Metabolite_Notdetected
Drug metabolism (Plasma [18]): Metabolite_Detected
Drug metabolism (Liver [19]): Metabolite_Notdetected
Drug metabolism (Plasma [20]): Metabolite_Notdetected
Drug metabolism (Plasma [21]): Metabolite_Detected
Drug metabolism (Plasma [22]): Metabolite_Notdetected
inhibition at 10 min, 10 µM (CYP2C9): 0%
Drug metabolism (Plasma [23]): Metabolite_Notdetected
C0 [24]: 200 to 250 µM
clearance [25]: 0.85 mL/min/kg
Drug metabolism [26]: Metabolite_Notdetected
Drug metabolism (Liver [27]): Metabolite_Notdetected
Drug metabolism (Liver [28]): Metabolite_Detected
inhibition at 0.05 h, 10 µM (CYP2D6): 0%
Drug metabolism [29]: Metabolite_Notdetected
Structure (SMILES): CCCc1oc(CCC(=O)O)c(C(=O)O)c1C
fold change (FC) (HEK293): 0.8 to 1.1
Activity [10]: Toxic
